Assay results published in ChEMBL document CHEMBL4024779, “Novel Terminal Bipheny-Based Diapophytoene Desaturases (CrtN) Inhibitors as Anti-MRSA/VISR/LRSA Agents with Reduced hERG Activity” (J Med Chem, 2018).
Changes are numbered by the printed parent chain. Calls of active or inactive are those of the source. The rule behind the calls is not given here.

Key:
[1] = target: T1, 4,4'-diapophytoene desaturase (4,4'-diaponeurosporene-forming) (Staphylococcus aureus (strain Mu50 / ATCC 700699)) (UniProt Q99R76); settings: Staphylococcus aureus subsp. aureus Mu50; 1 uM
T1 sequence (whole entry): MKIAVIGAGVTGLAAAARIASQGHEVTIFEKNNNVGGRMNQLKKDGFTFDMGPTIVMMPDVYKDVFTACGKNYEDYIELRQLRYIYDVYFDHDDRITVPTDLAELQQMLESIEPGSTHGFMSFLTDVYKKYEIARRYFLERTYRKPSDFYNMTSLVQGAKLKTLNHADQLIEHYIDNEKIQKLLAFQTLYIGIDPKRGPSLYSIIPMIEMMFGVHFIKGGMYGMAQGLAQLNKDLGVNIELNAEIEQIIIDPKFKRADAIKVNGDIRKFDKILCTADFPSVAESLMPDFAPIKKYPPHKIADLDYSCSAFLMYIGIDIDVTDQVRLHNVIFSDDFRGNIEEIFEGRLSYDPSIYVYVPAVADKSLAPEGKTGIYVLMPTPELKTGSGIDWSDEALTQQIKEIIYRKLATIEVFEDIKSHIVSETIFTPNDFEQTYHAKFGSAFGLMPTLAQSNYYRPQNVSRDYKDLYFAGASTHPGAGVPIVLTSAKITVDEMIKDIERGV

Cytochrome P450 3A4 = Cytochrome P450 3A4 (Homo sapiens, UniProt P08684); assay: Inhibition of CYP3A4 in human liver microsomes using testosterone as substrate upto 10 uM after 5 mins in presence of NADPH by LC-MS/MS analysis; assay type: ADME
Cytochrome P450 3A4, sequence (P08684 whole entry): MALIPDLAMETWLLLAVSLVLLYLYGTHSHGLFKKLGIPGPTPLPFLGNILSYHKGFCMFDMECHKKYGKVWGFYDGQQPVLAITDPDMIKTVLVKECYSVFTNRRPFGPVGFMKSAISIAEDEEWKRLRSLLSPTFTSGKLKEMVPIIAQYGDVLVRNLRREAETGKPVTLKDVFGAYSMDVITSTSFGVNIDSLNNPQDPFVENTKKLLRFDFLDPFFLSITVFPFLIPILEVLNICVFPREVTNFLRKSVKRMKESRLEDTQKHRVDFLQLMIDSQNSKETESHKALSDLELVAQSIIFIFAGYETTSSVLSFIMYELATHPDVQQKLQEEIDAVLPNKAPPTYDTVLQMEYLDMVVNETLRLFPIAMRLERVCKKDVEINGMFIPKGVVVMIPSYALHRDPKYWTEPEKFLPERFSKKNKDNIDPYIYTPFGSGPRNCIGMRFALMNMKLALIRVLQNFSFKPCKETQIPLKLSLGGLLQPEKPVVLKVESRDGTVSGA

[2] = Inhibition of CrtN in methicillin-resistant Staphylococcus aureus NRS100 assessed as reduction in staphyloxanthin levels after 48 hrs by spectrophotometric method-based pigment inhibition assay
[3] = Half life in mouse at 2 mg/kg, iv administered as single dose by LC-MS/MS analysis; assay type: ADME, organism-based; settings: in vivo
[4] = Cmax in mouse at 10 mg/kg, po administered as single dose by LC-MS/MS analysis; assay type: ADME, organism-based; parameters: dose 10 mg/kg, route oral; settings: in vivo
[5] = target: T2, 4,4'-diapophytoene desaturase (4,4'-diaponeurosporene-forming) (Staphylococcus aureus (strain USA300)) (UniProt Q2FDU6); settings: Staphylococcus aureus LAC, 1 uM
T2 sequence (whole entry): T1 sequence (whole entry)

[6] = target: T3, 4,4'-diapophytoene desaturase (4,4'-diaponeurosporene-forming) (Staphylococcus aureus (strain MW2)) (UniProt Q8NUQ6); settings: Staphylococcus aureus subsp. aureus MW2; USA400; 1 uM
T3 sequence (whole entry): T1 sequence (whole entry) with R500Q

Staphylococcus aureus [7] = assay: In vivo anti-virulence activity against methicillin-resistant Staphylococcus aureus Mu50 infected in BALB/c mouse model assessed as reduction in bacterial load in heart at 0.05 mg bid for 3.5 days administered intraperitoneally 6 hrs post infection by serial dilution method; assay type: functional; parameters: scale not given: the % may be the effect or the level left
Procedure, shortened: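 Mice were challenged with 1.3 × 10^9 CFU Mu50. Compound was given intraperitoneally, either 24 h before or 6 h after infection. Log10 CFU was counted in kidneys and hearts.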

[8] = AUC (0 to infinity) in mouse at 2 mg/kg, iv administered as single dose by LC-MS/MS analysis; assay type: ADME, organism-based; parameters: dose 2 mg/kg, time infinity, route intravenous; settings: in vivo
Staphylococcus aureus [9] = assay: In vivo anti-virulence activity against Staphylococcus aureus Newman infected in BALB/c mouse model assessed as reduction in bacterial load in kidney at 0.4 mg bid for 3.5 days administered orally 6 hrs post infection by serial dilution method relative to control; assay type: functional; parameters: scale not given: the % may be the effect or the level left
Procedure, shortened: (§1)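 Mice got 3.1 × 10^7 CFU S. aureus Newman by retro-orbital injection. Oral compound was given b.i.d. for 3.5 d, starting 6 h after infection. […] Log10 CFU was counted per kidney and per heart.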

[10] = Inhibition of CrtN in methicillin-resistant Staphylococcus aureus LRSA56 assessed as reduction in staphyloxanthin levels after 48 hrs by spectrophotometric method-based pigment inhibition assay
[11] = Inhibition of CrtN in methicillin-resistant Staphylococcus aureus LRSA205 assessed as reduction in staphyloxanthin levels after 48 hrs by spectrophotometric method-based pigment inhibition assay
Staphylococcus aureus [12] = assay: In vivo anti-virulence activity against Staphylococcus aureus Newman infected in BALB/c mouse model assessed as reduction in bacterial load in heart at 0.2 mg bid for 3.5 days administered orally 6 hrs post infection by serial dilution method relative to vancomycin; assay type: functional; parameters: scale not given: the % may be the effect or the level left
Procedure, shortened: as §1

[13] = Half life in Sprague-Dawley rat at 10 mg/kg, po administered as single dose by LC-MS/MS analysis; assay type: ADME, organism-based; settings: in vivo
[14] = Tmax in Sprague-Dawley rat at 10 mg/kg, ip administered as single dose by LC-MS/MS analysis; assay type: ADME, organism-based; settings: in vivo
Staphylococcus aureus [15] = assay: In vivo anti-virulence activity against Staphylococcus aureus Newman infected in BALB/c mouse model assessed as reduction in bacterial load in kidney at 0.2 mg bid for 3.5 days administered orally 6 hrs post infection by serial dilution method relative to control; assay type: functional; parameters: scale not given: the % may be the effect or the level left
Procedure, shortened: as §1

[16] = Inhibition of CrtN in methicillin-resistant Staphylococcus aureus NF65Y assessed as reduction in staphyloxanthin levels after 48 hrs by spectrophotometric method-based pigment inhibition assay
Staphylococcus aureus [17] = assay: In vivo anti-virulence activity against methicillin-resistant Staphylococcus aureus LRSA202 infected in BALB/c mouse model assessed as reduction in bacterial load in heart at 0.1 mg bid for 3.5 days administered intraperitoneally 6 hrs post infection by serial dilution method relative to control; assay type: functional, organism-based
Procedure, shortened: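 Mice were infected by retro-orbital injection with LRSA56 (5.0 × 10^7 CFU) or LRSA202 (7.0 × 10^7 CFU). Compound was given intraperitoneally 6 h after infection. […] Log10 CFU was counted in kidneys and hearts, with groups compared by two-tailed Mann-Whitney test.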

Cytochrome P450 2C19 = Cytochrome P450 2C19 (Homo sapiens, UniProt P33261); assay: Inhibition of CYP2C19 in human liver microsomes using mephenytoin as substrate upto 10 uM after 45 mins in presence of NADPH by LC-MS/MS analysis; assay type: ADME
Cytochrome P450 2C19, sequence (P33261 whole entry): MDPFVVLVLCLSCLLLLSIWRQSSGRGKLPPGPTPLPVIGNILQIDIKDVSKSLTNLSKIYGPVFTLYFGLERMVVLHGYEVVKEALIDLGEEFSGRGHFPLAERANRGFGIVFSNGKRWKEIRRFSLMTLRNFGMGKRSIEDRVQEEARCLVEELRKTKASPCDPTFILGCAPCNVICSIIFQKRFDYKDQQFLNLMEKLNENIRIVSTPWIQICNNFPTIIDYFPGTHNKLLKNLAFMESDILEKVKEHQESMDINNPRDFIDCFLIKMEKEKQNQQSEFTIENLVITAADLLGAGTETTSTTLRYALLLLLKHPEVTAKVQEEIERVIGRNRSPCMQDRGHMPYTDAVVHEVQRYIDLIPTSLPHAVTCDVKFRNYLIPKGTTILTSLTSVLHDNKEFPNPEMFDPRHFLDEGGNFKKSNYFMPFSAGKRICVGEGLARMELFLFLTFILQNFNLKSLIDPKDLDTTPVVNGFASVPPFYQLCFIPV

Staphylococcus aureus [18] = assay: In vivo anti-virulence activity against Staphylococcus aureus Newman in mouse lethal infection model assessed as host survival rate at 0.1 mg bid for 3.5 days administered intraperitoneally 6 hrs post infection and measured on day 8; assay type: functional
Procedure, shortened: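 In a lethal sepsis model, mice (n=15) were challenged with 2 × 10^8 CFU S. aureus Newman. Animal survival was recorded daily through day 8.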

Structure (SMILES): CN(C/C=C/c1ccc(-c2ccccc2)cc1)Cc1coc2ccccc12.Cl
- Survival [1]: 2.7%
- IC50 (Cytochrome P450 3A4): > 10000 nM
- IC50 [2]: 1.2 nM
- half-life [3]: 2.05 h
- Cmax [4]: 801 ng/mL
- Survival [5]: 2.3%
- Survival [6]: 1%
- Activity (Staphylococcus aureus [7]): >99.8%
- AUC(0-inf) [8]: 1090 ng·h/mL
- Activity (Staphylococcus aureus [9]): 90%
- IC50 [10]: 1.8 nM
- IC50 [11]: 10.5 nM
- Activity (Staphylococcus aureus [12]): >55.3%
- half-life [13]: 1.29 h
- Tmax [14]: 3 h
- Activity (Staphylococcus aureus [15]): 90%
- IC50 [16]: 1 nM
- Activity (Staphylococcus aureus [17]): Active
- IC50 (Cytochrome P450 2C19): > 10000 nM
- Survival (Staphylococcus aureus [18]): >70%
